Entries after “also recorded” stand apart in the source; their conditions may differ. One block for each molecule: values may come before it.
Assays:
A2AR [1] = molecular target: T1, A2AR (Homo sapiens, UniProt P29274, N154A); assay: GTP hydrolysis assay; type: biochemical; details: for Inhibition screen: metabolites at 100 μM, with adenosine, replicates, 100 µM
[2] = test system: A2AR (thermostabilized A2AR-BRIL); assay: MIDAS equilibrium dialysis with LC-MS metabolite screen; type: binding, human; details: p < 0.05, Supplementary Fig. 2a
A2AR-ΔCTD = A2AR-ΔCTD (Homo sapiens, UniProt P29274, N154A); assay: Competition fluorescence polarization; type: binding
Chain of A2AR-ΔCTD (P29274 8-316 N154A): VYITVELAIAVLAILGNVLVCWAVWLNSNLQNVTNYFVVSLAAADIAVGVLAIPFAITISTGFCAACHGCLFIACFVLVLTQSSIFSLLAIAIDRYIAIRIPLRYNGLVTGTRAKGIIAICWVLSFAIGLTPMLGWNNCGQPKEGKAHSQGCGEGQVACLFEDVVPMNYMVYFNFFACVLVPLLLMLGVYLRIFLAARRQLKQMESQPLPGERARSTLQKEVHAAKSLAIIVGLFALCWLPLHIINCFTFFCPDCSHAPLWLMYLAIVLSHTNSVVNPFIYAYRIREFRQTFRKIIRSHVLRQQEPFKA
Procedure, shortened: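 Receptor was preincubated with metabolite for 10 min, then mixed with fluorescent NECA (10 nM final) for 10 min at room temperature with gentle shaking. Fluorescence polarization was read.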

[3] = test system: HEK293 cells stably expressing A2AR; assay: HTRF cAMP detection assay, inhibition of adenosine-induced cAMP production; type: cell-based, human; details: for inhibition of adenosine-induced cAMP production: concentration-dependent assay
A2AR [4] = molecular target: T1, A2AR; assay: GTP hydrolysis assay; type: biochemical; details: for agonist efficacy: GTP hydrolysis assay; for fold decrease/reduction in potency compared to adenosine: GTP hydrolysis assay EC50 values; for Activation screen: metabolites at 10 μM, replicates
[5] = test system: HEK293 cells stably expressing A2AR; assay: HTRF cAMP detection assay, agonist activation; type: cell-based, human
A2AR V84 to alanine = details: V84 mutated to alanine; cited from earlier work
A2AR H278 to alanine = details: H278 mutated to alanine; cited from earlier work
A2AR H75A = A2AR H75A (Homo sapiens, UniProt P29274, H75A/N154A); assay: GTP hydrolysis inhibition comparison, A2AR mutant; type: biochemical; details: 20 µM PGD2, Supplementary Fig. 10
Chain of A2AR H75A (P29274 8-316 H75A/N154A): as the sequence (P29274 8-316 N154A) above, with H68A counted along it

A2AR K233A = A2AR K233A (Homo sapiens, UniProt P29274, K233A/N154A); assay: GTP hydrolysis inhibition comparison, A2AR mutant; type: biochemical; details: 20 µM PGD2, Supplementary Fig. 10
Chain of A2AR K233A (P29274 8-316 N154A/K233A): as the sequence (P29274 8-316 N154A) above, with K226A counted along it

A2AR [6] = molecular target: T1, A2AR; assay: Differential scanning fluorimetry; type: binding; details: dose-response DSF
A2AR Q163E/H75A = A2AR Q163E/H75A (Homo sapiens, UniProt P29274, H75A/N154A/Q163E); assay: GTP hydrolysis inhibition comparison, A2AR mutant; type: biochemical; details: 20 µM PGD2, Supplementary Fig. 10
Chain of A2AR Q163E/H75A (P29274 8-316 H75A/N154A/Q163E): as the sequence (P29274 8-316 N154A) above, with H68A, Q156E counted along it

T1 sequence (P29274 8-316 N154A): as the sequence (P29274 8-316 N154A) above

Inhibition screen (A2AR [1]): no effect
Compound: CCCCC[C@H](O)/C=C/[C@@H]1[C@H]2C/C(=C/CCCC(=O)O)O[C@H]2C[C@H]1O [PGI2]
MIDAS enrichment, statistical significance [2]: significantly enriched | effect on affinity of fluorescently labeled NECA to A2AR (A2AR-ΔCTD; 500 µM prostaglandin): none of the three prostaglandins – PGI2, PGE2, and PGD2 were able to displace a fluorescently-labeled orthosteric ligand

Compound: CN(C)c1ncnc2nc[nH]c12 [DMAP, dimethylaminopurine]
MIDAS enrichment, statistical significance [2]: significantly enriched

Inhibition screen (A2AR [1]): no effect
Compound: CCCCC[C@H](O)/C=C/[C@H]1[C@H](O)CC(=O)[C@@H]1C/C=C\CCCC(=O)O [PGE2]
inhibition of adenosine-induced cAMP production [3]: no significant effect | MIDAS enrichment, statistical significance [2]: significantly enriched | effect on affinity of fluorescently labeled NECA to A2AR (A2AR-ΔCTD; 500 µM prostaglandin): none of the three prostaglandins – PGI2, PGE2, and PGD2 were able to displace a fluorescently-labeled orthosteric ligand

Compound: Nc1ncnc2[nH]cnc12 [Adenine]
MIDAS enrichment, statistical significance [2]: significantly enriched

EC50 (A2AR [4]): 5 µM | agonist efficacy (A2AR [4]): full agonists | fold decrease/reduction in potency compared to adenosine (A2AR [4]): > 250 fold | effect on affinity of fluorescently labeled NECA to A2AR (A2AR-ΔCTD; 100 µM SAH or DA): reduced the affinity of NECA
Compound: Nc1ncnc2c1ncn2[C@@H]1O[C@H](CSCC[C@H](N)C(=O)O)[C@@H](O)[C@H]1O [SAH, S-adenosyl-L-homocysteine]
Activation screen (A2AR [4]): activated A2AR; also recorded: sub-maximal activation | MIDAS enrichment, statistical significance [2]: did not meet the statistical significance threshold | EC50 ([5]; Homo sapiens, HEK293): ~5 µM

Compound: CCNC(=O)[C@H]1O[C@@H](n2cnc3c(N)nc(NCCc4ccc(CCC(=O)O)cc4)nc32)[C@H](O)[C@@H]1O [CGS21680]
reduction in binding (A2AR V84 to alanine): > 98% | reduction in binding (A2AR H278 to alanine): > 98%

EC50 (A2AR [4]): 15 µM | agonist efficacy (A2AR [4]): full agonists | fold decrease/reduction in potency compared to adenosine (A2AR [4]): > 800 fold | effect on affinity of fluorescently labeled NECA to A2AR (A2AR-ΔCTD; 100 µM SAH or DA): reduced the affinity of NECA
Compound: Nc1ncnc2c1ncn2[C@H]1C[C@H](O)[C@@H](CO)O1 [DA, 2’-deoxyadenosine]
Activation screen (A2AR [4]): activated A2AR; also recorded: sub-maximal activation | MIDAS enrichment, statistical significance [2]: did not meet the statistical significance threshold | A2AR activation in HEK293 cells ([5]; cell-based cAMP detection assay, Supplementary Fig. 12c): required millimolar concentrations for activation

IC50 (A2AR [1]; IC50, dose-response assay, Supplementary Fig. 5a): 180 µM | Inhibition screen (A2AR [1]): completely inhibiting A2AR activity | change of PGD2-mediated inhibition by mutation (A2AR H75A): comparatively no effect | change of PGD2-mediated inhibition by mutation (A2AR K233A): no change | change of PGD2-mediated inhibition by mutation (A2AR Q163E/H75A): minor reduction of inhibition
Compound: CCCCC[C@H](O)/C=C/[C@H]1C(=O)C[C@H](O)[C@@H]1C/C=C\CCCC(=O)O [PGD2, prostaglandin D2]
fold increase in the IC50 in cell-based assay relative to protein-based assay ([3]; HTRF cAMP vs GTP hydrolysis): approximately 8 fold | inhibition of adenosine-induced cAMP production [3]: near-complete inhibition | inhibition of A2AR in competition activity assay (A2AR [1]; 500 μM PGD2, saturating adenosine up to 100 µM): sustained inhibition; also recorded: near-complete inhibition | MIDAS enrichment, statistical significance [2]: significantly enriched | effect on melting temperature (Tm) of A2AR (A2AR [6]): concentration-dependent increase in the melting temperature (Tm) | effect on affinity of fluorescently labeled NECA to A2AR (A2AR-ΔCTD; 500 µM prostaglandin): none of the three prostaglandins – PGI2, PGE2, and PGD2 were able to displace a fluorescently-labeled orthosteric ligand
